In ChEMBL document CHEMBL1811918, “Sesquiterpene and norsesquiterpene derivatives from Sanicula lamelligera and their biological evaluation” (J Nat Prod, 2011):
Residues, ends and D or L forms follow the SMILES beside them. *: point of attachment. Cbz = O=C(OCc1ccccc1)*

Key:
HL-60 = experiment: Cytostatic activity against human HL60 cells after […] by MTT assay; type: functional, cell-based
Method in brief: (§1)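 MTT viability in human tumor lines exposed to a concentration series for 48 h. Adherent cells were allowed to attach for 12 h before dosing. Suspension cells were seeded immediately before dosing at (1–2) × 10^5 cells/mL. DMSO wells served as negative control and DDP (cisplatin) as positive control. IC50 was calculated from viability.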

RAW264.7 = experiment: Antiinflammatory against mouse RAW264.7 cells assessed as inhibition of LPS-induced nitric oxide production; type: functional, cell-based
Method in brief: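 Nitric oxide production was measured in LPS-stimulated RAW 264.7 macrophages, with DMSO wells as negative control and MG-132 as positive control. IC50 was derived.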

[1] = Therapeutic index, ratio of CC50 for human C8166 cells to EC50 for Human immunodeficiency virus 1 3B infected in human C8166 cells; type: cell-based; conditions: read-out: Ratio CC50/EC50
Method in brief: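 Ratio of CC50 (MTT viability of uninfected C8166 cells, 3 days, 37 C) to EC50 (syncytium counts in HIV-1 IIIB-infected C8166 cells, 3 days, 37 C).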

SW480 = experiment: Cytostatic activity against human SW480 cells after […] by MTT assay; type: functional, cell-based; method in brief: as §1
SMMC-7721 = experiment: Cytostatic activity against human SMMC7721 cells after […] by MTT assay; type: functional, cell-based; method in brief: as §1
[2] = system: Human immunodeficiency virus 1; experiment: Antiviral activity against Human immunodeficiency virus 1 3B infected in human C8166 cells assessed as numbers of syncytia after 3 days by syncytium counting; conditions: C8166, 72 h
A549 = experiment: Cytostatic activity against human A549 cells after […] by MTT assay; type: functional, cell-based; method in brief: as §1
[3] = Cytotoxicity against human C8166 cells after 3 days by MTT assay; type: cell-based
Method in brief: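 C8166 cells were seeded in triplicate with or without a concentration series and held at 37 C for 3 days, with compound-free wells as negative control. Viable cells were quantified by MTT absorbance at 595/630 nm. CC50, the 50% reduction in viable cells, was taken from the dose–response curve.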

MCF7 = experiment: Cytostatic activity against human MCF7 cells after […] by MTT assay; type: functional, cell-based; method in brief: as §1
[4] = system: Human immunodeficiency virus 1; experiment: Antiviral activity against Human immunodeficiency virus 1 3B infected in human C8166 cells assessed as numbers of syncytia after 3 days by MTT assay; type: functional, organism-based; conditions: C8166, 72 h
Method in brief: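 Compounds at various concentrations were added to C8166 cells (8 × 10^5/mL) infected with HIV-1 IIIB and incubated at 37 C for 3 days. The cytopathic effect was scored by counting syncytia, with AZT as positive control. EC50 came from the percentage of syncytial cells relative to the infected untreated control.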

Row | Compound | IC50 (HL-60) [µM] | IC50 (RAW264.7) [µM] | selectivity ratio [1] | IC50 (SW480) [µM] | IC50 (SMMC-7721) [µM] | EC50 [2] [µM] | IC50 (A549) [µM] | CC50 at 72 h [3] [µM] | IC50 (MCF7) [µM] | EC50 [4] [nM]
1 | C=C1CC[C@H]2[C@@H]([C@@H]3[C@@H]1CC[C@@]3(C)O)C2(C)C | > 64.4 | > 64.4 | 1.6 | > 64.4 | > 64.4 | 104 | > 64.4 | 170 | > 64.4 | 
2 | C=C1CC[C@@H](O)[C@@]2(C)CC[C@H](C(C)C)[C@@H](O)[C@H]12 | 31.1 | 28.1 | 2.1 | 37 | 32.4 | 31.9 | 41.6 | 68.1 | 35.3 | 
3 | C=C1CC[C@@H](O)[C@]2(C)CC[C@H](CC(C)(C)O)[C@@H]12 | > 64.4 | > 64.4 |  | > 64.4 | > 64.4 | > 420 | > 64.4 | > 420 | > 64.4 | 
4 | CC(=O)/C=C/[C@@]1(O)C(C)=CC(=O)CC1(C)C | > 64.4 | > 64.4 |  | > 64.4 | > 64.4 | > 450 | > 64.4 | > 450 | > 64.4 | 
5 | C=C1CC[C@H](O)[C@@]2(C)CC[C@@H]([C@@H](O)C(C)C)[C@H]12 | > 64.4 | > 64.4 | 2.4 | > 64.4 | > 64.4 | 167 | > 64.4 | 398 | > 64.4 | 
6 | C=C1CC[C@@H](O)[C@]2(C)CC[C@@](O)(C(C)C)C[C@@H]12 | > 64.4 | > 64.4 |  | > 64.4 | > 64.4 | > 420 | > 64.4 | > 420 | > 64.4 | 
7 | CC(=O)C=C=C1C(C)(C)C[C@H](O)C[C@@]1(C)O[C@@H]1O[C@H](CO)[C@@H](O)[C@H](O)[C@H]1O [CITROSIDE B] | > 64.4 | > 64.4 |  | > 64.4 | > 64.4 | > 259 | > 64.4 | > 259 | > 64.4 | 
8 | C=C(C)[C@@H]1CC[C@@]2(C)[C@H](O)CC[C@@](C)(O)[C@@H]2C1 [CYPERUSOL C] | > 64.4 | > 64.4 | > 2.8 | > 64.4 | > 64.4 | 150 | > 64.4 | > 420 | > 64.4 | 
9 | CC(C)C1=C[C@@H]2[C@H](CC[C@@]2(C)O)[C@@](C)(O)CC1 [GUAIANEDIOL] | > 64.4 | > 64.4 |  | > 64.4 | > 64.4 | > 420 | > 64.4 | > 420 | > 64.4 | 
10 | CC(C)C[C@@H](C=O)NC(=O)[C@H](CC(C)C)NC(=O)[C@H](CC(C)C)NC(=O)OCc1ccccc1 [MG-132] (Cbz-Leu-Leu-Leu-aldehyde) |  | 0.439 |  |  |  |  |  |  |  | 
11 | C[C@H](/C=C/[C@]12O[C@@]1(C)C[C@@H](O)CC2(C)C)O[C@@H]1O[C@H](CO)[C@@H](O)[C@H](O)[C@H]1O [PHLOMUROSIDE] | > 64.4 | > 64.4 |  | > 64.4 | > 64.4 | > 258 | > 64.4 | > 258 | > 64.4 | 
12 | CC(C)[C@H]1CC[C@@]2(C)[C@@H]1[C@H]1O[C@@H]2CC[C@@H]1C(=O)O [SANICULAMOID A1] | > 64.4 | > 64.4 | 1.2 | > 64.4 | > 64.4 | 162 | > 64.4 | 195 | > 64.4 | 
13 | CC(C)[C@H]1CC[C@@]2(C)[C@@H]1[C@@H]1O[C@]1(CO)CC[C@@H]2O [SANICULAMOID B] | > 64.4 | > 64.4 | 2.9 | > 64.4 | > 64.4 | 126 | > 64.4 | 358 | > 64.4 | 
14 | CC(C)(O)[C@H]1C[C@H]2[C@H](CC[C@@]2(C)O)[C@](C)(O)C[C@@H]1O [SANICULAMOID C] | > 64.4 | > 64.4 |  | > 64.4 | > 64.4 | > 368 | > 64.4 | > 368 | > 64.4 | 
15 | CC(=O)CC[C@@H](C(C)C)[C@@H]1[C@H]2CCC(=O)[C@H]21 [SANICULAMOID D] | > 64.4 | > 64.4 | > 2.3 | > 64.4 | > 64.4 | 196 | > 64.4 | > 450 | > 64.4 | 
16 | Cc1cn([C@H]2C[C@H](N=[N+]=[N-])[C@@H](CO)O2)c(=O)[nH]c1=O [ZIDOVUDINE] |  |  | 214000 |  |  |  |  | 4070 |  | 4.5
